Measured values published in ChEMBL document CHEMBL3739379, “Anti-Candida activity and cytotoxicity of a large library of new N-substituted-1,3-thiazolidin-4-one derivatives” (Eur J Med Chem, 2016).
Values after ≈ are worked out from the molar mass of the structure shown.

System: Proteus mirabilis
Assay: Antibacterial activity against Proteus mirabilis after 18 to 22 hrs by broth microdilution method
Format: functional
Settings: not given
Summary of the method: (§1)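 Broth microdilution per NCCLS in Mueller-Hinton II broth; isolates subcultured for purity. Compounds dissolved in DMSO, serial dilutions 256 to 0.5 µg/mL; inoculum 10^5/mL. Controls: organism without compound, medium only. Incubation 18 to 22 h at 35 °C. MIC is the lowest concentration giving complete growth inhibition, read by unaided eye.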

SMILES | MIC [µg/mL]
C/C(CC(C)C)=N\N=C1/SCC(=O)N1CN1C(=O)c2ccccc2C1=O | > 256
O=C1CS/C(=N\N=C2CCCC2)N1Cc1ccc([N+](=O)[O-])cc1 | > 256
O=C1CS/C(=N\N=C\c2ccco2)N1Cc1ccc([N+](=O)[O-])cc1 | > 256
O=C1CS/C(=N\N=C\c2cccc3ccccc23)N1Cc1ccc([N+](=O)[O-])cc1 | > 256

System: not listed separately
Assay: Cytotoxicity against human Hep2 cells assessed as cell survival at 50 ug/ml after 24 hrs by trypan blue exclusion test (reference value: 87 to 94%)
Format: cell-based, HEp-2
Settings: read-out: Survival

SMILES | viability at 24 h, 50 ug/ml [%]
C/C(CC(C)C)=N\N=C1/SCC(=O)N1CN1C(=O)c2ccccc2C1=O | 79
O=C1CS/C(=N\N=C2CCCC2)N1Cc1ccc([N+](=O)[O-])cc1 | 0

System: Staphylococcus aureus
Assay: Antibacterial activity against Staphylococcus aureus after 18 to 22 hrs by broth microdilution method
Format: functional
Settings: not given
Summary of the method: as §1

SMILES | MIC [µg/mL]
C/C(CC(C)C)=N\N=C1/SCC(=O)N1CN1C(=O)c2ccccc2C1=O | > 256
O=C1CS/C(=N\N=C2CCCC2)N1Cc1ccc([N+](=O)[O-])cc1 | > 256
O=C1CS/C(=N\N=C\c2ccco2)N1Cc1ccc([N+](=O)[O-])cc1 | > 256
O=C1CS/C(=N\N=C\c2cccc3ccccc23)N1Cc1ccc([N+](=O)[O-])cc1 | > 256

System: Candida albicans
Assay: Antifungal activity against Candida albicans clinical isolate after 24 hrs by sabouraud dextrose broth based microdilution method
Format: functional
Settings: not given
Summary of the method: (§2)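 Clinical isolates identified by conventional methods and subcultured for purity. Broth microdilution per NCCLS in Sabouraud dextrose broth; compounds dissolved in DMSO and serially diluted; inoculum 10^3/mL. Controls: fungi without compound, medium only. Incubated 24 h at 37 °C. MIC is the lowest concentration with complete growth inhibition by unaided eye. Values are geometric means over isolates per species.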

SMILES | MIC [µg/mL]
C/C(CC(C)C)=N\N=C1/SCC(=O)N1CN1C(=O)c2ccccc2C1=O | 2 (≈ 5.37 µM)
O=C1CS/C(=N\N=C2CCCC2)N1Cc1ccc([N+](=O)[O-])cc1 | 2 (≈ 6.02 µM)
O=C1CS/C(=N\N=C\c2ccco2)N1Cc1ccc([N+](=O)[O-])cc1 | 4 (≈ 11.6 µM)
O=C1CS/C(=N\N=C\c2cccc3ccccc23)N1Cc1ccc([N+](=O)[O-])cc1 | 256 (≈ 633 µM)

System: Pichia kudriavzevii
Assay: Antifungal activity against Candida krusei clinical isolate after 24 hrs by sabouraud dextrose broth based microdilution method
Format: functional
Settings: not given
Summary of the method: as §2

SMILES | MIC [µg/mL]
C/C(CC(C)C)=N\N=C1/SCC(=O)N1CN1C(=O)c2ccccc2C1=O | 2 (≈ 5.37 µM)
O=C1CS/C(=N\N=C2CCCC2)N1Cc1ccc([N+](=O)[O-])cc1 | 8 (≈ 24.1 µM)
O=C1CS/C(=N\N=C\c2ccco2)N1Cc1ccc([N+](=O)[O-])cc1 | 16 (≈ 46.5 µM)
O=C1CS/C(=N\N=C\c2cccc3ccccc23)N1Cc1ccc([N+](=O)[O-])cc1 | 8 (≈ 19.8 µM)

System: not listed separately
Assay: Cytotoxicity against human Hep2 cells assessed as cell survival at 0.5 ug/ml after 24 hrs by trypan blue exclusion test (reference value: 87 to 94%)
Format: cell-based, HEp-2
Settings: read-out: Survival

SMILES | viability at 24 h, 0.5 ug/ml [%]
C/C(CC(C)C)=N\N=C1/SCC(=O)N1CN1C(=O)c2ccccc2C1=O | 92.8
O=C1CS/C(=N\N=C2CCCC2)N1Cc1ccc([N+](=O)[O-])cc1 | 88

System: [Candida] sake
Assay: Antifungal activity against Candida sake clinical isolate after 24 hrs by sabouraud dextrose broth based microdilution method
Format: functional
Settings: Fermentozyma sake
Summary of the method: as §2

SMILES | MIC [µg/mL]
C/C(CC(C)C)=N\N=C1/SCC(=O)N1CN1C(=O)c2ccccc2C1=O | 2 (≈ 5.37 µM)
O=C1CS/C(=N\N=C2CCCC2)N1Cc1ccc([N+](=O)[O-])cc1 | 16 (≈ 48.1 µM)
O=C1CS/C(=N\N=C\c2ccco2)N1Cc1ccc([N+](=O)[O-])cc1 | 2 (≈ 5.81 µM)
O=C1CS/C(=N\N=C\c2cccc3ccccc23)N1Cc1ccc([N+](=O)[O-])cc1 | 8 (≈ 19.8 µM)

System: Escherichia coli
Assay: Antibacterial activity against Escherichia coli at after 18 to 22 hrs by broth microdilution method
Format: functional
Settings: not given
Summary of the method: as §1

SMILES | MIC [µg/mL]
C/C(CC(C)C)=N\N=C1/SCC(=O)N1CN1C(=O)c2ccccc2C1=O | > 256
O=C1CS/C(=N\N=C2CCCC2)N1Cc1ccc([N+](=O)[O-])cc1 | > 256
O=C1CS/C(=N\N=C\c2ccco2)N1Cc1ccc([N+](=O)[O-])cc1 | > 256
O=C1CS/C(=N\N=C\c2cccc3ccccc23)N1Cc1ccc([N+](=O)[O-])cc1 | > 256

System: not listed separately
Assay: Selectivity index, ratio of CC50 for human Hep2 cells to MIC for Candida glabrata
Design: species or system HEp-2
Settings: not given
Summary of the method: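 Ratio of CC50 from the 24 h Trypan blue assay on Hep2 cells to the MIC against C. glabrata from the 24 h, 37 °C Sabouraud broth microdilution.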

SMILES | Selectivity Index
C/C(CC(C)C)=N\N=C1/SCC(=O)N1CN1C(=O)c2ccccc2C1=O | 99

System: Nakaseomyces glabratus
Assay: Antifungal activity against Candida glabrata clinical isolate after 24 hrs by sabouraud dextrose broth based microdilution method
Format: functional
Settings: not given
Summary of the method: as §2

SMILES | MIC [µg/mL]
C/C(CC(C)C)=N\N=C1/SCC(=O)N1CN1C(=O)c2ccccc2C1=O | 1 (≈ 2.68 µM)
O=C1CS/C(=N\N=C2CCCC2)N1Cc1ccc([N+](=O)[O-])cc1 | 16 (≈ 48.1 µM)
O=C1CS/C(=N\N=C\c2ccco2)N1Cc1ccc([N+](=O)[O-])cc1 | 8 (≈ 23.2 µM)
O=C1CS/C(=N\N=C\c2cccc3ccccc23)N1Cc1ccc([N+](=O)[O-])cc1 | 64 (≈ 158 µM)

System: Enterococcus faecalis
Assay: Antibacterial activity against […] faecalis after 18 to 22 hrs by broth microdilution method
Format: functional
Settings: not given
Summary of the method: as §1

SMILES | MIC [µg/mL]
C/C(CC(C)C)=N\N=C1/SCC(=O)N1CN1C(=O)c2ccccc2C1=O | > 256
O=C1CS/C(=N\N=C2CCCC2)N1Cc1ccc([N+](=O)[O-])cc1 | > 256
O=C1CS/C(=N\N=C\c2ccco2)N1Cc1ccc([N+](=O)[O-])cc1 | > 256
O=C1CS/C(=N\N=C\c2cccc3ccccc23)N1Cc1ccc([N+](=O)[O-])cc1 | > 256

System: Staphylococcus warneri
Assay: Antibacterial activity against Staphylococcus warneri after 18 to 22 hrs by broth microdilution method
Format: functional
Settings: not given
Summary of the method: as §1

SMILES | MIC [µg/mL]
C/C(CC(C)C)=N\N=C1/SCC(=O)N1CN1C(=O)c2ccccc2C1=O | > 256
O=C1CS/C(=N\N=C2CCCC2)N1Cc1ccc([N+](=O)[O-])cc1 | > 256
O=C1CS/C(=N\N=C\c2ccco2)N1Cc1ccc([N+](=O)[O-])cc1 | > 256
O=C1CS/C(=N\N=C\c2cccc3ccccc23)N1Cc1ccc([N+](=O)[O-])cc1 | > 256

System: not listed separately
Assay: Cytotoxicity against human Hep2 cells assessed as cell survival after 24 hrs by trypan blue exclusion method
Format: cell-based, HEp-2
Settings: not given
Summary of the method: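 Hep2 cells grown in DMEM with 10% FBS and 1% streptomycin-penicillin at 37 °C, 5% CO2, used at 60-70% confluency. Seeded at 1 x 10^5/mL and exposed 24 h to five concentrations (0.05-100 µg/mL), DMSO ≤0.5%. Controls: medium alone, DMSO, 1 mM nitroprusside. Cells scraped, recovered 30 min, stained 1:1 with 0.4% Trypan blue, counted by two operators. Means of ≥3 independent experiments.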

SMILES | CC50 at 24 h [µg/mL]
C/C(CC(C)C)=N\N=C1/SCC(=O)N1CN1C(=O)c2ccccc2C1=O | 99 (≈ 266 µM)
O=C1CS/C(=N\N=C2CCCC2)N1Cc1ccc([N+](=O)[O-])cc1 | 28 (≈ 84.2 µM)

System: not listed separately
Assay: Cytotoxicity against human Hep2 cells assessed as cell survival at 5 ug/ml after 24 hrs by trypan blue exclusion test (reference value: 87 to 94%)
Format: cell-based, HEp-2
Settings: read-out: Survival

SMILES | viability at 24 h, 5 ug/ml [%]
C/C(CC(C)C)=N\N=C1/SCC(=O)N1CN1C(=O)c2ccccc2C1=O | 90
O=C1CS/C(=N\N=C2CCCC2)N1Cc1ccc([N+](=O)[O-])cc1 | 51

System: not listed separately
Assay: Cytotoxicity against human Hep2 cells assessed as cell survival at 100 ug/ml after 24 hrs by trypan blue exclusion test (reference value: 87 to 94%)
Format: cell-based, HEp-2
Settings: read-out: Survival

SMILES | viability at 24 h, 100 ug/ml [%]
C/C(CC(C)C)=N\N=C1/SCC(=O)N1CN1C(=O)c2ccccc2C1=O | 47
O=C1CS/C(=N\N=C2CCCC2)N1Cc1ccc([N+](=O)[O-])cc1 | 0

System: Klebsiella oxytoca
Assay: Antibacterial activity against Klebsiella oxytoca after 18 to 22 hrs by broth microdilution method
Format: functional
Settings: not given
Summary of the method: as §1

SMILES | MIC [µg/mL]
C/C(CC(C)C)=N\N=C1/SCC(=O)N1CN1C(=O)c2ccccc2C1=O | > 256
O=C1CS/C(=N\N=C2CCCC2)N1Cc1ccc([N+](=O)[O-])cc1 | > 256
O=C1CS/C(=N\N=C\c2ccco2)N1Cc1ccc([N+](=O)[O-])cc1 | > 256
O=C1CS/C(=N\N=C\c2cccc3ccccc23)N1Cc1ccc([N+](=O)[O-])cc1 | > 256

System: not listed separately
Assay: Cytotoxicity against human Hep2 cells assessed as cell survival at 0.05 ug/ml after 24 hrs by trypan blue exclusion test (reference value: 87 to 94%)
Format: cell-based, HEp-2
Settings: read-out: Survival

SMILES | viability at 24 h, 0.05 ug/ml [%]
C/C(CC(C)C)=N\N=C1/SCC(=O)N1CN1C(=O)c2ccccc2C1=O | 94
O=C1CS/C(=N\N=C2CCCC2)N1Cc1ccc([N+](=O)[O-])cc1 | 95

System: Candida tropicalis
Assay: Antifungal activity against Candida tropicalis clinical isolate after 24 hrs by sabouraud dextrose broth based microdilution method
Format: functional
Settings: not given
Summary of the method: as §2

SMILES | MIC [µg/mL]
C/C(CC(C)C)=N\N=C1/SCC(=O)N1CN1C(=O)c2ccccc2C1=O | 64 (≈ 172 µM)
O=C1CS/C(=N\N=C2CCCC2)N1Cc1ccc([N+](=O)[O-])cc1 | 1 (≈ 3.01 µM)
O=C1CS/C(=N\N=C\c2ccco2)N1Cc1ccc([N+](=O)[O-])cc1 | 2 (≈ 5.81 µM)
O=C1CS/C(=N\N=C\c2cccc3ccccc23)N1Cc1ccc([N+](=O)[O-])cc1 | 16 (≈ 39.6 µM)

System: Staphylococcus haemolyticus
Assay: Antibacterial activity against Staphylococcus haemolyticus after 18 to 22 hrs by broth microdilution method
Format: functional
Settings: not given
Summary of the method: as §1

SMILES | MIC [µg/mL]
C/C(CC(C)C)=N\N=C1/SCC(=O)N1CN1C(=O)c2ccccc2C1=O | > 256
O=C1CS/C(=N\N=C2CCCC2)N1Cc1ccc([N+](=O)[O-])cc1 | > 256
O=C1CS/C(=N\N=C\c2ccco2)N1Cc1ccc([N+](=O)[O-])cc1 | > 256
O=C1CS/C(=N\N=C\c2cccc3ccccc23)N1Cc1ccc([N+](=O)[O-])cc1 | > 256

System: Enterobacter sp.
Assay: Antibacterial activity against Enterobacter sp. after 18 to 22 hrs by broth microdilution method
Format: functional
Settings: not given
Summary of the method: as §1

SMILES | MIC [µg/mL]
C/C(CC(C)C)=N\N=C1/SCC(=O)N1CN1C(=O)c2ccccc2C1=O | > 256
O=C1CS/C(=N\N=C2CCCC2)N1Cc1ccc([N+](=O)[O-])cc1 | > 256
O=C1CS/C(=N\N=C\c2ccco2)N1Cc1ccc([N+](=O)[O-])cc1 | > 256
O=C1CS/C(=N\N=C\c2cccc3ccccc23)N1Cc1ccc([N+](=O)[O-])cc1 | > 256

System: Candida parapsilosis
Assay: Antifungal activity against Candida parapsilosis clinical isolate after 24 hrs by sabouraud dextrose broth based microdilution method
Format: functional
Settings: Lodderomyces parapsilosis
Summary of the method: as §2

SMILES | MIC [µg/mL]
C/C(CC(C)C)=N\N=C1/SCC(=O)N1CN1C(=O)c2ccccc2C1=O | 2 (≈ 5.37 µM)
O=C1CS/C(=N\N=C2CCCC2)N1Cc1ccc([N+](=O)[O-])cc1 | 16 (≈ 48.1 µM)
O=C1CS/C(=N\N=C\c2ccco2)N1Cc1ccc([N+](=O)[O-])cc1 | 16 (≈ 46.5 µM)
O=C1CS/C(=N\N=C\c2cccc3ccccc23)N1Cc1ccc([N+](=O)[O-])cc1 | 8 (≈ 19.8 µM)
